Data set [1] is described as follows: Selectivity ratio of IC50 for antiplasmodial activity against ring stage chloroquine-resistant Plasmodium falciparum Dd2 to IC50 for antiplasmodial activity against ring stage chloroquine-sensitive Plasmodium falciparum 3D7. Format: functional. In outline: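 Ring-stage P. falciparum Dd2 and 3D7, twice sorbitol-synchronised, in RPMI-1640 with 25 mM HEPES, 5% human AB serum, Albumax II, hypoxanthine. Exposed 72 h at 37 °C (90% N2/5% CO2/5% O2), 11-point dose response. DAPI stain, confocal imaging, % inhibition against in-plate controls, four-parameter IC50. Two independent duplicate runs. Ratio is Dd2 IC50/3D7 IC50.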

Data set [2] is described as follows: Cytotoxicity against HEK293 cells assessed as cell growth inhibition measured after 72 hrs by resazurin dye based fluorescence assay relative to IC50. The class given is toxicity. The note with it: human. Put shortly: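 HEK293 cells grown in DMEM with 10% FBS and exposed to compound for 72 h at 37 °C, 5% CO2. Medium was then replaced with 44 μM resazurin, incubated 5–6 h more, and fluorescence read at 530/595 nm. Top concentration 80 μM. Curves were duplicate, 11-point dose response.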

Data set [3] deals with DNA. Put plainly: Binding affinity to 5'-CGCATATATGCG-3' DNA (unknown origin) assessed as bound as monomer [DS + 1 M] in charge states 5- at 100 uM by native mass spectrometry. The class given is nucleic-acid assay. In outline: (§1)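 Final sample: 9 μM DNA, 100 μM KCl, 100 μM S-MGB, 1% DMSO in 150 mM ammonium acetate pH 7. DNA with 1% DMSO and no ligand served as control. Sprayed in negative mode at 1.0–1.2 kV. Free, monomer- and dimer-bound DS species were read by charge state.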

Data set [4] concerns DNA. In words: Binding affinity to 5'-CGCATATATGCG-3' DNA (unknown origin) assessed as appearance of small m/z peak corresponding to free ds DNA oligo at 100 uM by native mass spectrometry. Format: nucleic-acid assay. In outline: as §1
Data set [5] is described as follows: Selectivity index, ratio of IC50 for HEK293 cells to IC50 for antiplasmodial activity against ring stage chloroquine-sensitive Plasmodium falciparum 3D7. The class given is toxicity, cell-based. The note with it: human, read-out: Ratio IC50. Put shortly: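 SI is HEK293 IC50 divided by P. falciparum 3D7 IC50. Parasites were sorbitol-synchronized twice, and rings were exposed 72 h at 37 °C (90% N2, 5% CO2, 5% O2), then DAPI-stained and imaged confocally. […] Where no accurate HEK293 IC50 was obtained, a relative IC50 or the top concentration was used and SI reported as a bound.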

The subject of data set [6] is DNA. In words: Binding affinity to 5'-CGCATATATGCG-3' DNA (unknown origin) assessed as bound as dimer [DS + 2 M] in charge states 5- and 4- at 100 uM by native mass spectrometry. The class given is nucleic-acid assay. Put shortly: as §1

The text below walks through data of ChEMBL document CHEMBL6114936, “S-MGBs bearing amidine tail groups are potent, selective antiplasmodial agents” (RSC Med Chem, 2025).

The source made the active and inactive calls. The rule behind the calls is not given here.

Regarding `COc1ccc(/C=C/c2ccc(C(=O)Nc3cc(C(=O)Nc4cc(C(=O)NCCC(=N)N)n(C)c4)n(C)c3)cc2)cc1.O=C(O)C(F)(F)F`, the “Ratio IC50” value in data set [1] worked out at 1.4. In data set [2], the IC50 (usually the point on the concentration scale where inhibition reaches its midpoint) at 72 h was determined as 40 µM. On to `Cn1cc(NC(=O)c2cc(NC(=O)c3ccc(/C=C/c4ccc5ccccc5c4)cc3)cn2C)cc1C(=O)NCCC(=N)N`, for which the outcome in the data set with DNA [3], in the data set with DNA [4] and with DNA [6] was Active. For the same compound, the IC50 at 72 h in data set [2] was 80 µM. The selectivity ratio in data set [5] is more than 265.

Take `COc1cccc(/C=C/c2ccc(C(=O)Nc3cc(C(=O)Nc4cc(C(=O)NCCN(C)C)n(C)c4)n(C)c3)cc2)c1`: the IC50 at 72 h in data set [2] is 20 µM.

`Cn1cc(NC(=O)c2cc(NC(=O)c3ccc(/C=C/c4ccc(F)cc4)cc3)cn2C)cc1C(=O)NCCC(=N)N`: the IC50 at 72 h in data set [2] is 40 µM. For the compound `Cn1cc(NC(=O)c2cc(NC(=O)c3ccc(/C=C/c4ccncc4)cc3)cn2C)cc1C(=O)NCCC(=N)N`, in the data set with DNA [3], the outcome was inactive. For the same compound, in data set [2], the IC50 at 72 h is 40 µM. The selectivity ratio in data set [5] is more than 613. For the same compound, the outcome with DNA [6] was Active.

`COc1cccc(/C=C/c2ccc(C(=O)Nc3cc(C(=O)Nc4cc(C(=O)NCCC(=N)N)n(C)c4)n(C)c3)cn2)c1`: in the data set on DNA [3], the result was inactive. Further, the half-maximal inhibitory concentration (IC50) at 72 h in data set [2] is 45 µM. The selectivity ratio in data set [5] was more than 336. Besides, the result in the data set with DNA [6] was Active. `CC(C)CCn1cc(NC(=O)c2cc(NC(=O)c3cc(NC(=N)c4cc5ccccc5cn4)cn3C)cn2C)cc1C(=O)NCCCN(C)C`: in data set [2], the 50% inhibitory concentration (IC50) at 72 h stood at 40 µM. Turning to `Cn1cc(NC(=O)c2cc(NC(=O)c3ccc(NC(=O)c4cccc(F)c4)cc3)cn2C)cc1C(=O)NCCC(=N)N`, the IC50 at 72 h in data set [2] was 40 µM.

On to `Cn1cc(NC(=O)c2cc(NC(=O)c3ccc(NC(=O)c4ccc(F)cc4)cc3)cn2C)cc1C(=O)NCCC(=N)N`, for which the IC50 at 72 h in data set [2] was determined as 35 µM.

Regarding `Cn1cc(NC(=O)c2cc(NC(=O)c3ccc(/C=C/c4cccc(F)c4)cc3)cn2C)cc1C(=O)NCCC(=N)N`, the IC50 at 72 h in data set [2] came out at 40 µM.

Regarding `CCc1nc(N)nc(N)c1-c1ccc(Cl)cc1` [PYRIMETHAMINE], the “Ratio IC50” value in data set [1] was more than 29740.

Take `Cn1cc(NC(=O)c2cc(NC(=O)c3ccc(/C=C/C(=O)Nc4ccccc4O)cc3)cn2C)cc1C(=O)NCCC(=N)N`: the IC50 at 72 h in data set [2] was determined as 40 µM. On to `CC(C)CCc1sc(NC(=O)c2cc(NC(=O)c3cc(NC(=O)c4cccc(F)c4)cn3C)cn2C)nc1C(=O)NCCCN(C)C`, for which, in data set [2], the IC50 at 72 h turned out to be 40 µM.

For the compound `Cn1cc(NC(=O)c2cc(NC(=O)c3ccc(/C=C/c4ccc(C(F)(F)F)cc4)cc3)cn2C)cc1C(=O)NCCN1CCOCC1`, the IC50 at 72 h in data set [2] is 40 µM. On the same count and under the same terms, the figure for `Cn1cc(NC(=O)c2cc(NC(=O)c3ccc(/C=C/c4ccc5nsnc5c4)cc3)cn2C)cc1C(=O)NCCN1CCOCC1` is 11 µM. `COc1cccc(/C=C/c2ccc(C(=O)Nc3cc(C(=O)Nc4cc(C(=O)NCCCN(C)C)n(C)c4)n(C)c3)cc2)c1`: the IC50 at 72 h in data set [2] came out at 35 µM. Moreover, the selectivity ratio in data set [5] is more than 195. `CN(C)CCCNC(=O)c1cc(NC(=O)c2cc(NC(=O)c3cc(NC(=N)c4cc5ccccc5cn4)cn3C)cn2C)cn1C`: in data set [2], the IC50 at 72 h came to 21 µM.
